Test results from ChEMBL document CHEMBL1121603, “Structure-activity relationships of antibacterial 6,7- and 7,8-disubstituted 1-alkyl-1,4-dihydro-4-oxoquinoline-3-carboxylic acids” (1980).
≈ marks a conversion by molar mass, not a printed value.

Legend:
Type in all cases: functional
[1] = tested on: Escherichia coli; experiment: In vitro for antibacterial activity against Gram-negative Escherichia coli […] JC-2.
In short: (§1)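 MIC in µg/mL, determined by a standard twofold serial dilution method on agar media.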

[2] = tested on: Pseudomonas aeruginosa; experiment: In vitro antibacterial activity against Gram-negative Pseudomonas aeruginosa V-1.; in short: as §1
[3] = tested on: Staphylococcus aureus; experiment: In vitro antibacterial activity against Gram-positive, Staphylococcus aureus 209 P; in short: as §1

Structure (SMILES)	MIC [1]	MIC [2]	MIC [3]
CCn1cc(C(=O)O)c(=O)c2cc(F)c(N3CCCCC3)cc21	1.56 µg/mL (≈ 4.9 µM)	50 µg/mL (≈ 157 µM)	0.78 µg/mL (≈ 2.45 µM)
CCn1cc(C(=O)O)c(=O)c2cc([N+](=O)[O-])c(N3CCNCC3)cc21	0.78 µg/mL (≈ 2.25 µM)	12.5 µg/mL (≈ 36.1 µM)	25 µg/mL (≈ 72.2 µM)
CCn1cc(C(=O)O)c(=O)c2cc(F)c(N(C)C)cc21	0.39 µg/mL (≈ 1.4 µM)	50 µg/mL (≈ 180 µM)	0.78 µg/mL (≈ 2.8 µM)
CCn1cc(C(=O)O)c(=O)c2ccc(N3CCNCC3)c(Cl)c21.Cl	0.39 µg/mL	6.25 µg/mL	3.13 µg/mL
CCn1cc(C(=O)O)c(=O)c2cc(Br)c(N3CCN(C)CC3)cc21	0.39 µg/mL (≈ 0.989 µM)	100 µg/mL (≈ 254 µM)	1.56 µg/mL (≈ 3.96 µM)
CCn1cc(C(=O)O)c(=O)c2cc(Cl)c(N3CCN(C)CC3)cc21	0.78 µg/mL (≈ 2.23 µM)	25 µg/mL (≈ 71.5 µM)	1.56 µg/mL (≈ 4.46 µM)
CCn1cc(C(=O)O)c(=O)c2cc(F)c(N3CCCC3)cc21	0.39 µg/mL (≈ 1.28 µM)	12.5 µg/mL (≈ 41.1 µM)	0.2 µg/mL (≈ 0.657 µM)
CCn1cc(C(=O)O)c(=O)c2cc3c(cc21)OCO3 [OXOLINIC ACID]	0.1 µg/mL (≈ 0.383 µM)	25 µg/mL (≈ 95.7 µM)	3.13 µg/mL (≈ 12 µM)
CCn1cc(C(=O)O)c(=O)c2cc(F)c(N3CCC(N(C)C)CC3)cc21	0.1 µg/mL (≈ 0.277 µM)	3.13 µg/mL (≈ 8.66 µM)	0.39 µg/mL (≈ 1.08 µM)
CCn1cc(C(=O)O)c(=O)c2cc(F)c(N3CCC(C(N)=O)CC3)cc21	1.56 µg/mL (≈ 4.32 µM)	100 µg/mL (≈ 277 µM)	1.56 µg/mL (≈ 4.32 µM)
CCn1cc(C(=O)O)c(=O)c2ccc(C)nc21 [NALIDIXIC ACID]	3.13 µg/mL (≈ 13.5 µM)	100 µg/mL (≈ 431 µM)	> 100 µg/mL
CCn1cc(C(=O)O)c(=O)c2cc(F)c(C)cc21 [NALDIXIC ACID]	0.39 µg/mL (≈ 1.56 µM)	50 µg/mL (≈ 201 µM)	6.25 µg/mL (≈ 25.1 µM)
Cl.Cn1cc(C(=O)O)c(=O)c2cc(F)c(N3CCNCC3)cc21	0.39 µg/mL	1.56 µg/mL	6.25 µg/mL
CN1CCN(c2cc3c(cc2F)c(=O)c(C(=O)O)cn3CCF)CC1	0.1 µg/mL (≈ 0.285 µM)	3.13 µg/mL (≈ 8.91 µM)	0.39 µg/mL (≈ 1.11 µM)
CCn1cc(C(=O)O)c(=O)c2cc(F)c(Cl)cc21	1.56 µg/mL (≈ 5.79 µM)	100 µg/mL (≈ 371 µM)	12.5 µg/mL (≈ 46.4 µM)
CCn1cc(C(=O)O)c(=O)c2cc(F)c(N)cc21 [7-AMINO-FLUOROQUINONE]	3.13 µg/mL (≈ 12.5 µM)	> 100 µg/mL	> 100 µg/mL
CCn1cc(C(=O)O)c(=O)c2ccc(N3CCNCC3)cc21	0.78 µg/mL (≈ 2.59 µM)	3.13 µg/mL (≈ 10.4 µM)	12.5 µg/mL (≈ 41.5 µM)
CCn1cc(C(=O)O)c(=O)c2cc(C(C)=O)c(N3CCNCC3)cc21	100 µg/mL (≈ 291 µM)	> 100 µg/mL	100 µg/mL (≈ 291 µM)
CCOC(=O)c1cn(CC)c2cc(N3CCNCC3)c(F)cc2c1=O	12.5 µg/mL (≈ 36 µM)	50 µg/mL (≈ 144 µM)	50 µg/mL (≈ 144 µM)
CCn1cc(C(=O)O)c(=O)c2cc(F)c(N3CCN(C(C)=O)CC3)cc21 [4-N-ACETYL-1-PIPERAZINYL-NORFLOXACIN]	1.56 µg/mL (≈ 4.32 µM)	25 µg/mL (≈ 69.2 µM)	0.78 µg/mL (≈ 2.16 µM)
CCn1cc(C(=O)O)c(=O)c2cc(F)c(N3CCNC(=O)C3)cc21 [3-OXO-1-PIPERAZINYL-NORFLOXACIN]	0.39 µg/mL (≈ 1.17 µM)	12.5 µg/mL (≈ 37.5 µM)	3.13 µg/mL (≈ 9.39 µM)
CCn1cc(C(=O)O)c(=O)c2cc(F)c(N3CCN(Cc4ccc([N+](=O)[O-])cc4)CC3)cc21	6.25 µg/mL (≈ 13.8 µM)	> 100 µg/mL	1.56 µg/mL (≈ 3.43 µM)
CCn1ccc(=O)c2cc(F)c(N3CCNCC3)cc21	> 100 µg/mL	> 100 µg/mL	> 100 µg/mL
CCn1cc(C(=O)OC)c(=O)c2cc(F)c(N3CCNCC3)cc21	12.5 µg/mL (≈ 37.5 µM)	50 µg/mL (≈ 150 µM)	100 µg/mL (≈ 300 µM)
O=C(O)c1cn(Cc2ccccc2)c2cc(N3CCNCC3)c(F)cc2c1=O	0.78 µg/mL (≈ 2.05 µM)	1.56 µg/mL (≈ 4.09 µM)	1.56 µg/mL (≈ 4.09 µM)
CCn1cc(C(=O)O)c(=O)c2cc(SC)c(N3CCNCC3)cc21	0.78 µg/mL (≈ 2.24 µM)	12.5 µg/mL (≈ 36 µM)	25 µg/mL (≈ 72 µM)

Structure (SMILES)	MIC [1]	MIC [2]	MIC [3]
C=CCN1CCN(c2cc3c(cc2F)c(=O)c(C(=O)O)cn3CC)CC1	0.39 µg/mL (≈ 1.09 µM)	6.25 µg/mL (≈ 17.4 µM)	0.39 µg/mL (≈ 1.09 µM)
CCN1CCN(c2cc3c(cc2F)c(=O)c(C(=O)O)cn3CC)CC1	0.1 µg/mL (≈ 0.288 µM)	3.13 µg/mL (≈ 9.01 µM)	–
Cl.O=C(O)c1cn(CCO)c2cc(N3CCNCC3)c(F)cc2c1=O	0.39 µg/mL	3.13 µg/mL	1.56 µg/mL
CCCn1cc(C(=O)O)c(=O)c2cc(F)c(N3CCNCC3)cc21.Cl	0.2 µg/mL	3.13 µg/mL	1.56 µg/mL
CCn1cc(C(=O)O)c(=O)c2cc(F)c(N3CCNCC3)cc21 [NORFLOXACIN]	0.05 µg/mL (≈ 0.157 µM)	0.39 µg/mL (≈ 1.22 µM)	0.39 µg/mL (≈ 1.22 µM)
CCn1cc(C(=O)O)c(=O)c2cc(F)c(N3CCOCC3)cc21	0.2 µg/mL (≈ 0.624 µM)	12.5 µg/mL (≈ 39 µM)	0.78 µg/mL (≈ 2.44 µM)
CCn1cc(C(=O)O)c(=O)c2cc(F)c(NCCN)cc21	6.25 µg/mL (≈ 21.3 µM)	50 µg/mL (≈ 170 µM)	> 100 µg/mL
C=CCn1cc(C(=O)O)c(=O)c2cc(F)c(N3CCNCC3)cc21.Cl	0.2 µg/mL	1.56 µg/mL	3.13 µg/mL
C=Cn1cc(C(=O)O)c(=O)c2cc(F)c(N3CCNCC3)cc21	0.1 µg/mL (≈ 0.315 µM)	0.39 µg/mL (≈ 1.23 µM)	3.13 µg/mL (≈ 9.86 µM)
CCn1cc(C(=O)O)c(=O)c2cc(F)c(N3CCN(C(=O)c4ccccc4)CC3)cc21	3.13 µg/mL (≈ 7.39 µM)	25 µg/mL (≈ 59 µM)	1.56 µg/mL (≈ 3.68 µM)
CCn1cc(C(=O)O)c(=O)c2cc(Cl)c(N3CCNCC3)cc21.Cl	0.2 µg/mL	3.13 µg/mL	1.56 µg/mL
CCn1cc(C(=O)O)c(=O)c2cc(C#N)c(N3CCNCC3)cc21	0.39 µg/mL (≈ 1.2 µM)	6.25 µg/mL (≈ 19.2 µM)	12.5 µg/mL (≈ 38.3 µM)
CCn1cc(C(=O)O)c(=O)c2cc(F)c(N3CCN(C)CC3)cc21 [PEFLOXACIN]	0.1 µg/mL (≈ 0.3 µM)	–	0.39 µg/mL (≈ 1.17 µM)
CCn1cc(C(=O)O)c(=O)c2cc(F)c(N3CCN(C=O)CC3)cc21 [4-N-FORMYL-1-PIPERAZINYL-NORFLOXACIN]	0.39 µg/mL (≈ 1.12 µM)	6.25 µg/mL (≈ 18 µM)	1.56 µg/mL (≈ 4.49 µM)
CCn1cc(C(=O)O)c(=O)c2cnc(N3CCNCC3)nc21 [PIPEMIDIC ACID]	1.56 µg/mL (≈ 5.14 µM)	12.5 µg/mL (≈ 41.2 µM)	25 µg/mL (≈ 82.4 µM)
CCn1cc(C(=O)O)c(=O)c2cc(F)c(N3CCC(O)CC3)cc21	0.2 µg/mL (≈ 0.598 µM)	12.5 µg/mL (≈ 37.4 µM)	0.39 µg/mL (≈ 1.17 µM)
CCn1cc(C(=O)O)c(=O)c2cc(F)c(N3CCN(CCO)CC3)cc21	0.1 µg/mL (≈ 0.275 µM)	6.25 µg/mL (≈ 17.2 µM)	0.78 µg/mL (≈ 2.15 µM)
Cl.O=C(O)c1cn(CCF)c2cc(N3CCNCC3)c(F)cc2c1=O	0.1 µg/mL	0.78 µg/mL	1.56 µg/mL
CCn1cc(C(=O)O)c(=O)c2cc(C)c(N3CCNCC3)cc21.Cl	0.39 µg/mL	6.25 µg/mL	3.13 µg/mL
CCn1cc(C(=O)O)c(=O)c2cc(F)c(NCCNC(C)=O)cc21 [7-ACETYLAMINOETHYL-AMINO-FLUOROQUINONE]	25 µg/mL (≈ 74.6 µM)	> 100 µg/mL	> 100 µg/mL
CCn1cc(C(=O)O)c(=O)c2ccc(N3CCNCC3)c(F)c21.Cl	0.78 µg/mL	1.56 µg/mL	12.5 µg/mL
C=Cn1cc(C(=O)O)c(=O)c2cc(F)c(N3CCN(C)CC3)cc21	0.1 µg/mL (≈ 0.302 µM)	3.13 µg/mL (≈ 9.45 µM)	1.56 µg/mL (≈ 4.71 µM)
CCn1cc(C(=O)O)c(=O)c2cc(Br)c(N3CCNCC3)cc21.Cl	0.39 µg/mL	12.5 µg/mL	3.13 µg/mL
CCn1cc(C(=O)O)c(=O)c2cc(F)c(N3CCN(Cc4ccccc4)CC3)cc21	0.78 µg/mL (≈ 1.9 µM)	50 µg/mL (≈ 122 µM)	0.39 µg/mL (≈ 0.952 µM)
CCn1cc(C(=O)O)c(=O)c2cc(F)c(N3CCN(Cc4ccc(N)cc4)CC3)cc21	–	12.5 µg/mL (≈ 29.4 µM)	–
